WT yeast gro inh – growth inhibition of WT yeast, mitochondrial fusion screen | mitochondrial fusion phenotypic screen, WT strain | inhibition, % at 10 µM | actives 2.1% (n = 190,000) | AID 1362; in the data active = inhibition above about 58%; tested in S. cerevisiae
MT stabilize HCS – microtubule stabilizers in HeLa cells | HeLa tubulin immunostaining HCS, 24 h; share of cells brighter than vehicle mean+2SD | % tubulin-high responders, % at 10 µM | actives 0.83% (n = 200,000);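 active = plate Z-score above 3 for both tubulin-high and condensed-nucleus cell shares, with cell loss under 80%, at 10 µM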;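 note: anti alpha tubulin signal scored within the nucleus-defined area of each cell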
b-catenin transl – modulators of beta-catenin nuclear translocation; HeLa beta-catenin nuclear translocation, immunofluorescence imaging; nuclear translocation activity, % at 5 µM; actives 0.3% (n = 190,000); AID 1665;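 active = nuclear translocation activity above 50% at 5 µM, with a well cell count of 50 or more; inconclusive = wells under 50 cells across six images, flagged as toxic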;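 note: per-cell ratio of nuclear to cytoplasmic median beta-catenin stain intensity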
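Test system: human HeLa cells, endogenous beta-catenin. Times: 24 h compound exposure, 37°C. Measured by: beta-catenin immunofluorescence imaging with DAPI.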
KCC2 mod – modulators of human KCC2 chloride dependent transport; Q9H2X9; KCC2 cells, thallium flux FluoZin-2 fluorescence; B-score of Tl+ flux slope (higher = more flux/activation; lower = inhibition) at 10 µM; actives 2.2% (n = 190,000); AID 1456;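 active = thallium flux slope and its plate-corrected score both differing from the plate sample mean at a set confidence after two filtering rounds, in either direction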;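 note: slope of fluorescence scaled to starting intensity during 10 to 20 s after thallium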
Target sequence (Q9H2X9 whole entry, looked up): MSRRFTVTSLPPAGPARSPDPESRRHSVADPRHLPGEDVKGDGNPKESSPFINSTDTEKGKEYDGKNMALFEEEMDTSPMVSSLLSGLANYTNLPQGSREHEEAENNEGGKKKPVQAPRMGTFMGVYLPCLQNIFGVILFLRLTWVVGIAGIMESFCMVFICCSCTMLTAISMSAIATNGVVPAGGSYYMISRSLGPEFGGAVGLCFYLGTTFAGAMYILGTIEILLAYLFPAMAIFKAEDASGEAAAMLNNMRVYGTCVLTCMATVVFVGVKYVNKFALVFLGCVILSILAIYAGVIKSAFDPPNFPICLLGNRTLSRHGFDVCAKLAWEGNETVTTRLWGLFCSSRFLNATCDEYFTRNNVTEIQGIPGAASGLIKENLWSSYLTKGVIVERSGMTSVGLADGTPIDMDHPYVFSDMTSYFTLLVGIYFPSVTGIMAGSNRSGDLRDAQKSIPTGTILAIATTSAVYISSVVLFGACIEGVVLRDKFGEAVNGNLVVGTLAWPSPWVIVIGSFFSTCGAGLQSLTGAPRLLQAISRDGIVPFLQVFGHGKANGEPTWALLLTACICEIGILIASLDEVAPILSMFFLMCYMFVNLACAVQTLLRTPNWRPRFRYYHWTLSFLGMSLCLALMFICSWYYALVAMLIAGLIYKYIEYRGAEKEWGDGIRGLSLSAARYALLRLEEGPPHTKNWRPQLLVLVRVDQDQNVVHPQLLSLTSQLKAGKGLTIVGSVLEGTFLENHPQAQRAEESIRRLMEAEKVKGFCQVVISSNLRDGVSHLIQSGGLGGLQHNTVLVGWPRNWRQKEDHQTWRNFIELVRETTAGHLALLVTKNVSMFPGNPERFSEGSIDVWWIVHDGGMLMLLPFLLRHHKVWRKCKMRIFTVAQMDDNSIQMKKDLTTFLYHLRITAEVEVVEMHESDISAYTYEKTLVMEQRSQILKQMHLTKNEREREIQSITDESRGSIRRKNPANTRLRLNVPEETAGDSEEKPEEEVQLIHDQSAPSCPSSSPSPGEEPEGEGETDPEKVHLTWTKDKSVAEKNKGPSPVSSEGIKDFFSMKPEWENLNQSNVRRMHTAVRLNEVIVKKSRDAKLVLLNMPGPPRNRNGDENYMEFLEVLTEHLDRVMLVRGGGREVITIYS
Pf gametocyte – inhibitors of late stage P. falciparum gametocyte viability; P. falciparum stage V gametocytes, ATP luminescence, 24 h; inhibition, % at 10.9 µM; actives 0.065% (n = 150,000); AID 743093;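 active = inhibition above the mean plus 3 SD of compounds within the control limits, set per campaign, cut at about 38% in these data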
KCC2 sec1 – KCC2 (human) modulation, secondary assay; shares compounds with KCC2 mod; HEK293-KCC2, thallium flux, FluoZin2 fluorescence; hits give high values; normalised thallium flux (F/F0 slope) at 10 µM; actives 15% (n = 3,700); AID 1713;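 active = thallium flux slope above the same plate's solvent-only control mean plus 3 SD; inconclusive = the two replicate wells disagree; inactive = no significant difference from solvent-only control wells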
KCC2 bumet counter – thallium flux despite bumetanide block in KCC2 cells, secondary assay 3 | shares compounds with KCC2 mod | HEK293-KCC2 + bumetanide/ouabain, thallium flux FluoZin2; hits give high values | normalized thallium flux at 10 µM | actives 49% (n = 3,700);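 active = thallium entry rate above the same plate's blocked-transporter control wells by more than 3 SD; inconclusive = the two repeat wells disagree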;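 note: raw slope of fluorescence over initial fluorescence between 10 and 20 s after thallium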
KCC2 secondary2 – confirmation of human KCC2 transport modulators. shares compounds with KCC2 mod. normalized thallium flux at 10 µM. actives 23% (n = 3,700). HEK293-KCC2, thallium flux FluoZin2 fluorescence; actives lie on both sides; F/F0 rise rate, 10–20 s post-thallium;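 active = thallium flux slope more than 3 SD above or below the plate's solvent-only control mean, mostly below; inconclusive = the two repeat wells disagreed; inactive = no significant shift from solvent-only controls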
HEK293 Tl flux – parental HEK flux effect, counter-screen; shares compounds with KCC2 mod; HEK293 parental cells, thallium flux FluoZin2, ouabain; baseline-ratio fluorescence slope, 10–20 s after thallium; thallium flux rate (normalised fluorescence) at 10 µM; actives 46% (n = 3,700);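 active = thallium flux rate significantly above the same plate's solvent-only control wells, beyond their mean plus 3 SD; inconclusive = the two replicate wells gave conflicting results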
KCC2 retest ouab – KCC2 (human) modulation, ouabain retest; shares compounds with KCC2 mod; HEK293-KCC2, thallium flux FluoZin2 fluorescence; bidirectional: low = inhibitor, high = activator; raw Tl+ flux slope (below DMSO = inhibition, above = activation) at 10 µM; actives 48% (n = 3,700);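 active = thallium flux slope beyond 3 SD from same-plate DMSO control mean in most replicates, usually higher, sometimes lower; inconclusive = repeat tests gave conflicting results; inactive = no significant difference from controls in most replicates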;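 note: slope of initial-normalized fluorescence between seconds 10 and 20 after thallium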
HEK counter2 – counter-screen for KCC2 modulators: effect in parental HEK293 cells. shares compounds with KCC2 mod. thallium flux FluoZin-2 fluorescence slope. thallium flux slope at 10 µM. actives 33% (n = 3,700);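 active = thallium flux slope above the same plate's solvent-control mean plus 3 SD in both duplicate wells; inconclusive = duplicate wells that disagreed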;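 note: run without ouabain in cells lacking the KCC2 cotransporter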
Each line names hits and unclear results; the compound was inactive in the other large screens (follow-up assays come after a bar, where shown). In the library only some 4% were active in any assay of this set; here they are far more common.

CCOc1cc(/C=N/NC(=O)CN(CCc2ccccc2)S(=O)(=O)c2ccc(NC(C)=O)cc2)ccc1O	KCC2 mod -6.4 | KCC2 sec1 inactive | KCC2 bumet counter inactive | KCC2 secondary2 inactive | HEK293 Tl flux inactive | KCC2 retest ouab inconclusive | HEK counter2 inactive
O=C(c1ccc(F)cc1)N1CCN(c2ccc([N+](=O)[O-])cc2-n2cccc2)CC1	KCC2 mod -3.7 (no result: WT yeast gro inh, MT stabilize HCS) | KCC2 sec1 inactive | KCC2 bumet counter inactive | KCC2 secondary2 inactive | HEK293 Tl flux inactive | KCC2 retest ouab inactive | HEK counter2 inactive
CCOP(=O)(c1ccc(N(C)C)cc1)C(O)c1ccc(Cl)cc1 (stereo not given)	KCC2 mod -5 (no result: WT yeast gro inh) | KCC2 sec1 inactive | KCC2 bumet counter inactive | KCC2 secondary2 inactive | HEK293 Tl flux inactive | KCC2 retest ouab inactive | HEK counter2 inactive
COCCNC(C)C(=O)C12CC3CC(CC(C3)C1)C2 (stereo not given)	KCC2 mod 9.01 | KCC2 sec1 inactive | KCC2 bumet counter inactive | KCC2 secondary2 inactive | HEK293 Tl flux inactive | KCC2 retest ouab inactive | HEK counter2 inactive
CC1Cc2ccccc2N1C(=O)CSc1nnc2n1C(C)(C)Cc1ccccc1-2 (stereo not given)	KCC2 mod -5.6 (no result: b-catenin transl) | KCC2 sec1 inactive | KCC2 bumet counter inconclusive | KCC2 secondary2 0.024 | HEK293 Tl flux inactive | KCC2 retest ouab inconclusive | HEK counter2 inactive
Cc1ccc(OCC(=O)NC(=S)Nc2ccc(Br)cn2)cc1	KCC2 mod 31 (no result: WT yeast gro inh, MT stabilize HCS) | KCC2 sec1 0.013 | KCC2 bumet counter 0.032 | KCC2 secondary2 inactive | HEK293 Tl flux 0.058 | KCC2 retest ouab 0.037 | HEK counter2 0.022
Oc1c(Cl)cc(Cl)cc1/C=N/NC(=S)NC1CC2C=CC1C2 (stereo not given)	KCC2 mod 9.2 (no result: WT yeast gro inh, MT stabilize HCS) | KCC2 sec1 inactive | KCC2 bumet counter 0.017 | KCC2 secondary2 inactive | HEK293 Tl flux 0.011 | KCC2 retest ouab inconclusive | HEK counter2 inactive
CN(C)S(=O)(=O)n1cnc([C@@H]2[C@H]3C(=O)OC[C@@H]3C[C@@]23N=CN(Cc2ccccc2)C3=O)c1	none (no result: WT yeast gro inh, MT stabilize HCS, b-catenin transl, KCC2 mod)
CCCCCCCN(c1ccccc1)C1C[C@H]2CCCC(=O)N3CC[C@@H](C1)[C@@H]23 (stereo not given in full)	none (no result: WT yeast gro inh, MT stabilize HCS, b-catenin transl, KCC2 mod)
Cn1c(=O)c2c(nc(SCC(=O)NCc3ccco3)n2C)n(C)c1=O	KCC2 mod 5.08 (no result: Pf gametocyte) | KCC2 sec1 inactive | KCC2 bumet counter inactive | KCC2 secondary2 inactive | HEK293 Tl flux inactive | KCC2 retest ouab inactive | HEK counter2 inactive
COc1ccc2c(CC(=O)Nc3cccc(S(=O)(=O)N4CCOCC4)c3)coc2c1	none
Cc1ccc(C(=O)n2c(-c3ccccc3)cnc2SCC(=O)Nc2ccc(C)cc2C)cc1	none
CCOc1[nH]n(-c2ccccc2)c(=O)c1C=Nc1ccc(OC)cc1	KCC2 mod 4.1 | KCC2 sec1 inactive | KCC2 bumet counter 0.01 | KCC2 secondary2 inactive | HEK293 Tl flux 0.0093 | KCC2 retest ouab inactive | HEK counter2 inconclusive
Oc1ccc(/C=N/n2cc(-c3ccccc3)[nH]c2=S)cc1	none (no result: Pf gametocyte)
Oc1ccc(N=C/C=C/c2ccc(Br)cc2)cc1-c1nc2ccccc2s1	none (no result: Pf gametocyte)
O=C(NCCN1CCN(c2ccccc2)CC1)C1CCN(S(=O)(=O)c2cccc3nsnc23)CC1	none
CCOC(=O)c1sc(-c2ccc(C)cc2)c(C#N)c1C	KCC2 mod 5.3 (no result: Pf gametocyte) | KCC2 sec1 inactive | KCC2 bumet counter inactive | KCC2 secondary2 inactive | HEK293 Tl flux inactive | KCC2 retest ouab inactive | HEK counter2 inactive
CC(=O)N1CCN(S(=O)(=O)c2ccc(F)c(Cl)c2)CC1	none
COc1ccc(NS(=O)(=O)c2cccc(C(=O)NNC(=O)c3cc(C)oc3C)c2)cc1	none
O=C(Nc1ccccc1C(=O)N/N=C/c1ccco1)c1ccc(Cl)cc1	KCC2 mod 11 | KCC2 sec1 inactive | KCC2 bumet counter 0.037 | KCC2 secondary2 inactive | HEK293 Tl flux 0.014 | KCC2 retest ouab 0.029 | HEK counter2 0.015
CCOC(=O)C1CCCN(c2c(NCCCN(CC)c3ccccc3)c(=O)c2=O)C1 (stereo not given)	KCC2 mod 4.6 | KCC2 sec1 inactive | KCC2 bumet counter inactive | KCC2 secondary2 inactive | HEK293 Tl flux inactive | KCC2 retest ouab inactive | HEK counter2 inactive
N#Cc1cnn2ccc(-c3cc(N4CCOCC4)ccc3[N+](=O)[O-])nc12	none
COC(=O)c1cc(OC)c(OC)cc1NC(=O)c1c(-c2ccccc2Cl)noc1C	none (no result: KCC2 mod, Pf gametocyte)
Cc1ccc(-n2nnnc2SCC(=O)Nc2cccc(NC(=O)c3ccco3)c2)cc1C	none (no result: KCC2 mod)
CCOC(=O)c1c(-c2ccccc2)csc1NC(=O)/C(C#N)=C/c1ccc(OC)c(OC)c1	none (no result: Pf gametocyte)
Cn1c(SCC(=O)NCc2ccccc2)nc2ccccc21	none | KCC2 sec1 inconclusive | KCC2 bumet counter inactive | KCC2 secondary2 inactive | HEK293 Tl flux inactive | KCC2 retest ouab inactive | HEK counter2 inactive
CC(=O)Oc1ccc(C(=O)Nc2cccc3c2CCCC3)cc1	none (no result: WT yeast gro inh, MT stabilize HCS, b-catenin transl, KCC2 mod)
Cn1c(-c2ccc(F)cc2)cnc1SCC(=O)N1CCCc2ccccc21	none
COc1ccccc1C(=O)NNC1=C(C(=O)C(F)(F)F)CCC1	KCC2 mod 4.9 (no result: Pf gametocyte) | KCC2 sec1 inactive | KCC2 bumet counter 0.0444 | KCC2 secondary2 0.0428 | HEK293 Tl flux 0.0378 | KCC2 retest ouab 0.041 | HEK counter2 0.0356
CC(c1ccccc1)n1c(Cn2ncc3ccccc3c2=O)n[nH]c1=S (stereo not given)	none
Cc1onc(-c2c(F)cccc2Cl)c1C(=O)NCc1ccccn1	KCC2 mod -4.9 (no result: Pf gametocyte) | KCC2 sec1 inconclusive | KCC2 bumet counter inconclusive | KCC2 secondary2 inconclusive | HEK293 Tl flux inactive | KCC2 retest ouab inactive | HEK counter2 inactive
CC(/C=C/c1ccccc1F)=N\NC(=O)c1ccc(Cl)cc1	KCC2 mod 6.21 (no result: Pf gametocyte) | KCC2 sec1 0.0238 | KCC2 bumet counter 0.0201 | KCC2 secondary2 inconclusive | HEK293 Tl flux 0.0152 | KCC2 retest ouab 0.0217 | HEK counter2 0.0195
CCOC(=O)C1=C(C)N(C2CCCCC2)C(=O)C1	none (no result: KCC2 mod, Pf gametocyte)
CSc1ccc(S(=O)(=O)NC2CC2)cc1	none (no result: WT yeast gro inh, MT stabilize HCS, b-catenin transl, KCC2 mod)
